Data: ChEMBL document CHEMBL3414425, “Synthesis and biological evaluation of new imidazo[2,1-b][1,3,4]thiadiazole-benzimidazole derivatives” (Eur J Med Chem, 2015)
Converted amounts (≈) assume the structure as drawn. The source made the active and inactive calls. The calls are words filed in the database; no cut-off is given here.

What was measured:
[1] = system: Escherichia coli; assay: Antibacterial activity against Escherichia coli at 0.5 mg/ml incubated for 18 hrs by well plate technique; type: functional; conditions: for zone of inhibition at 500 µg/mL: read-out: DIZ
Method in brief: (§1)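 Bacteria kept on nutrient agar at 37 °C, grown statically in nutrient broth (start ~10-100 cfu/mL) at 37 °C for 18-24 h. Suspensions diluted in saline and spread on nutrient agar, then wells cut with a cork borer. Compound in DMSO at 1 or 0.5 mg/mL added to wells, 37 °C, 18 h. Inhibition zone diameter measured minus DMSO value; triplicate; streptomycin standard.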

[2] = system: Chrysosporium keratinophilum; assay: Antifungal activity against Chrysosporium keratinophilum at 0.5 mg/ml incubated for 3 days; type: functional; conditions: for zone of inhibition at 500 µg/mL: 72 h, read-out: IZ
Method in brief: (§2)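 Well plate method on potato dextrose agar. Fungal stock suspended in distilled water with Tween 80 and swabbed over plates. Samples in DMSO at 1 and 0.5 mg/mL added to wells, incubated 25 °C for 3 days, then scored for inhibition zones; fluconazole standard.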

[3] = system: Pseudomonas aeruginosa; assay: Antibacterial activity against Pseudomonas aeruginosa at 0.5 mg/ml incubated for 18 hrs by well plate technique; type: functional; conditions: for zone of inhibition at 500 µg/mL: read-out: DIZ; method in brief: as §1
[4] = system: Candida albicans; assay: Antifungal activity against Candida albicans at 1 mg/ml incubated for 3 days; type: functional; conditions: for zone of inhibition at 1000 µg/mL: 72 h, read-out: IZ; method in brief: as §2
[5] = system: Mycobacterium tuberculosis; assay: Antitubercular activity against Mycobacterium tuberculosis H37Rv ATCC 27294/XDR-TB incubated for 28 days by agar dilution method; type: functional; conditions: 672 h
Method in brief: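 Agar dilution: two-fold dilutions in Middlebrook 7H11 agar with OADC. Inoculum from fresh 7H11/OADC slants adjusted to 1 mg/mL wet weight in 0.05% Tween 80 saline, diluted 10^-2 (~10⁷ cfu/mL); 5 µL spotted per tube. Incubated 37 °C; MIC, lowest concentration fully inhibiting growth, read after 28 days, in triplicate.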

[6] = Antioxidant activity assessed as DPPH radical scavenging activity incubated for 10 mins by UV-visible spectrometry; type: physicochemical
Method in brief: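 DPPH free-radical scavenging; absorbance read at 517 nm against a methanol blank. % scavenging = (A control − A sample)/A control × 100.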

[7] = system: Candida albicans; assay: Antifungal activity against Candida albicans at 0.5 mg/ml incubated for 3 days; type: functional; conditions: for zone of inhibition at 500 µg/mL: 72 h, read-out: IZ; method in brief: as §2
[8] = system: Aspergillus flavus; assay: Antifungal activity against Aspergillus flavus at 0.5 mg/ml incubated for 3 days; type: functional; conditions: for zone of inhibition at 500 µg/mL: 72 h, read-out: IZ; method in brief: as §2
[9] = system: Pseudomonas aeruginosa; assay: Antibacterial activity against Pseudomonas aeruginosa at 1 mg/ml incubated for 18 hrs by well plate technique; type: functional; conditions: for zone of inhibition at 1000 µg/mL: read-out: DIZ; method in brief: as §1
[10] = system: Salmonella typhi; assay: Antibacterial activity against Salmonella typhi at 1 mg/ml incubated for 18 hrs by well plate technique; type: functional; conditions: for diameter of the inhibition zone (DIZ): Salmonella enterica subsp. enterica serovar Typhi; for zone of inhibition at 1000 µg/mL: Salmonella enterica, read-out: DIZ
Method in brief: (§3)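 Well diffusion on nutrient agar; strains kept on nutrient agar at 37 °C, grown statically in nutrient broth 18-24 h at 37 °C, diluted in saline, 0.1 ml spread per plate. Compounds in DMSO at 1 and 0.5 mg/mL added to cork-bored wells; 18 h at 37 °C. Inhibition zone diameter measured, DMSO value subtracted; triplicate; streptomycin reference.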

[11] = system: Aspergillus flavus; assay: Antifungal activity against Aspergillus flavus at 1 mg/ml incubated for 3 days; type: functional; conditions: for zone of inhibition at 1000 µg/mL: 72 h, read-out: IZ; method in brief: as §2
[12] = system: Staphylococcus aureus; assay: Antibacterial activity against Staphylococcus aureus at 0.5 mg/ml incubated for 18 hrs by well plate technique; type: functional; conditions: for zone of inhibition at 500 µg/mL: read-out: DIZ; method in brief: as §1
[13] = system: Staphylococcus aureus; assay: Antibacterial activity against Staphylococcus aureus at 1 mg/ml incubated for 18 hrs by well plate technique; type: functional; conditions: for zone of inhibition at 1000 µg/mL: read-out: DIZ; method in brief: as §1
[14] = system: Escherichia coli; assay: Antibacterial activity against Escherichia coli at 1 mg/ml incubated for 18 hrs by well plate technique; type: functional; conditions: for zone of inhibition at 1000 µg/mL: read-out: DIZ; method in brief: as §1
[15] = system: Salmonella typhi; assay: Antibacterial activity against Salmonella typhi at 0.5 mg/ml incubated for 18 hrs by well plate technique; type: functional; conditions: for diameter of the inhibition zone (DIZ): Salmonella enterica subsp. enterica serovar Typhi; for zone of inhibition at 500 µg/mL: Salmonella enterica, read-out: DIZ; method in brief: as §3
[16] = system: Chrysosporium keratinophilum; assay: Antifungal activity against Chrysosporium keratinophilum at 1 mg/ml incubated for 3 days; type: functional; conditions: for zone of inhibition at 1000 µg/mL: 72 h, read-out: IZ; method in brief: as §2

Row | Compound | inhibition zone (IZ) [2] | inhibition zone (IZ) [4] | MIC [5] [µg/mL] | inhibition (INH) [6] [%] | inhibition zone (IZ) [7] | inhibition zone (IZ) [8] | inhibition zone (IZ) [11] | inhibition zone (IZ) [16] | zone of inhibition at 500 µg/mL [1] [mm] | zone of inhibition at 500 µg/mL [2] [mm] | zone of inhibition at 500 µg/mL [3] [mm] | zone of inhibition at 1000 µg/mL [4] [mm] | zone of inhibition at 500 µg/mL [7] [mm] | zone of inhibition at 500 µg/mL [8] [mm] | zone of inhibition at 1000 µg/mL [9] [mm] | zone of inhibition at 1000 µg/mL [10] [mm] | zone of inhibition at 500 µg/mL [12] [mm] | zone of inhibition at 1000 µg/mL [13] [mm] | zone of inhibition at 1000 µg/mL [14] [mm] | zone of inhibition at 500 µg/mL [15] [mm] | also measured
1 | COc1ccc(-c2nc3sc(-c4ccc(C)cc4)nn3c2-c2nc3ccccc3[nH]2)cc1 | inactive | inactive | 12.5 (≈ 28.6 µM) | 21.6 | inactive | inactive | inactive | inactive |  |  |  |  |  |  |  |  |  |  |  |  | diameter of the inhibition zone (DIZ) [1]: inactive; diameter of the inhibition zone (DIZ) [3]: inactive; diameter of the inhibition zone (DIZ) [9]: inactive; diameter of the inhibition zone (DIZ) [10]: inactive; diameter of the inhibition zone (DIZ) [12]: inactive; diameter of the inhibition zone (DIZ) [13]: inactive; diameter of the inhibition zone (DIZ) [14]: inactive; diameter of the inhibition zone (DIZ) [15]: inactive
2 | Cc1ccc(-c2nc3sc(C)nn3c2-c2nc3cc([N+](=O)[O-])ccc3[nH]2)cc1 | inactive | inactive | 50 (≈ 128 µM) | 28.9 | inactive | inactive | inactive | inactive |  |  |  |  |  |  |  |  |  |  |  |  | diameter of the inhibition zone (DIZ) [1]: inactive; diameter of the inhibition zone (DIZ) [3]: inactive; diameter of the inhibition zone (DIZ) [9]: inactive; diameter of the inhibition zone (DIZ) [10]: inactive; diameter of the inhibition zone (DIZ) [12]: inactive; diameter of the inhibition zone (DIZ) [13]: inactive; diameter of the inhibition zone (DIZ) [14]: inactive; diameter of the inhibition zone (DIZ) [15]: inactive
3 | COc1ccc(-c2nc3sc(-c4ccc(C)cc4)nn3c2-c2nc3cc([N+](=O)[O-])ccc3[nH]2)cc1 | inactive | inactive | 12.5 (≈ 25.9 µM) | 25.1 | inactive | inactive | inactive | inactive |  |  |  |  |  |  |  |  |  |  |  |  | diameter of the inhibition zone (DIZ) [1]: inactive; diameter of the inhibition zone (DIZ) [3]: inactive; diameter of the inhibition zone (DIZ) [9]: inactive; diameter of the inhibition zone (DIZ) [10]: inactive; diameter of the inhibition zone (DIZ) [12]: inactive; diameter of the inhibition zone (DIZ) [13]: inactive; diameter of the inhibition zone (DIZ) [14]: inactive; diameter of the inhibition zone (DIZ) [15]: inactive
4 | CC[C@@H](CO)NCCN[C@@H](CC)CO [ETHAMBUTOL] |  |  | 3.13 (≈ 15.3 µM) |  |  |  |  |  |  |  |  |  |  |  |  |  |  |  |  |  | 
5 | NNC(=O)c1ccncc1 [ISONIAZID] |  |  | 0.1 (≈ 0.729 µM) |  |  |  |  |  |  |  |  |  |  |  |  |  |  |  |  |  | 
6 | COc1ccc(-c2nc3sc(-c4ccc(F)cc4)nn3c2-c2nc3cc(Cl)ccc3[nH]2)cc1 |  |  | 50 (≈ 105 µM) | 38.6 |  |  |  |  | 1 | 1 | 1 | 5 | 2 | 2 | 2 | 3 | 1 | 4 | 5 | 0 | zone of inhibition at 1000 µg/mL [11]: 4 mm; zone of inhibition at 1000 µg/mL [16]: 4 mm
7 | Cc1cc(C(C)(C)C)c(O)c(C(C)(C)C)c1 [BUTYLATED HYDROXYTOLUENE] |  |  |  | 88.6 |  |  |  |  |  |  |  |  |  |  |  |  |  |  |  |  | 
8 | Cc1nn2c(-c3nc4ccccc4[nH]3)c(-c3ccc(Cl)cc3)nc2s1 |  |  | 25 (≈ 68.3 µM) | 28.8 |  |  |  |  | 3 | 6 | 3 | 6 | 4 | 5 | 5 | 3 | 3 | 4 | 4 | 1 | zone of inhibition at 1000 µg/mL [11]: 6 mm; zone of inhibition at 1000 µg/mL [16]: 7 mm
9 | COc1ccc(-c2nc3sc(-c4ccc(Cl)cc4)nn3c2-c2nc3ccccc3[nH]2)cc1 | inactive | inactive | 12.5 (≈ 27.3 µM) | 20.9 | inactive | inactive | inactive | inactive | 1 |  | 1 |  |  |  | 2 | 3 | 2 | 3 | 3 | 1 | 
10 | Cc1nn2c(-c3nc4cc(Cl)ccc4[nH]3)c(-c3ccc(F)cc3)nc2s1 |  |  | 25 (≈ 65.1 µM) | 39.5 |  |  |  |  | 8 | 6 | 10 | 9 | 7 | 5 | 13 | 10 | 6 | 9 | 11 | 7 | zone of inhibition at 1000 µg/mL [11]: 7 mm; zone of inhibition at 1000 µg/mL [16]: 8 mm
11 | NC(=O)c1cnccn1 [PYRAZINAMIDE] |  |  | 50 (≈ 406 µM) |  |  |  |  |  |  |  |  |  |  |  |  |  |  |  |  |  | 
12 | CN[C@@H]1[C@H](O[C@H]2[C@H](O[C@H]3[C@H](O)[C@@H](O)[C@H](N=C(N)N)[C@@H](O)[C@@H]3N=C(N)N)O[C@@H](C)[C@]2(O)C=O)O[C@@H](CO)[C@H](O)[C@H]1O [STREPTOMYCIN] |  |  |  |  |  |  |  |  | 14.3 |  | 13.6 |  |  |  | 16.7 | 17.2 | 12.5 | 16.8 | 18.6 | 15.7 | 
13 | OC(Cn1cncn1)(Cn1cncn1)c1ccc(F)cc1F [FLUCONAZOLE] |  |  |  |  |  |  |  |  |  | 14 |  | 23 | 20 | 10 |  |  |  |  |  |  | zone of inhibition at 1000 µg/mL [11]: 14 mm; zone of inhibition at 1000 µg/mL [16]: 16 mm
